For five compounds, IC50 results are on record in ChEMBL document CHEMBL4002579, “Isolation and Structure Elucidation by LC-DAD-MS and LC-DAD-SPE-NMR of Cyclopeptide Alkaloids from the Roots of Ziziphus oxyphylla and Evaluation of Their Antiplasmodial Activity” (J Nat Prod, 2016).

Assay [1] relates to Plasmodium falciparum. The assay is described as follows: Antiplasmodial activity against multidrug-resistant Plasmodium falciparum K1 assessed as reduction in parasite growth by [3H]-hypoxanthine incorporation assay. Format: functional.
In assay [2] the test system is Plasmodium falciparum. The assay is described as follows: Antiplasmodial activity against chloroquine-resistant Plasmodium falciparum K1 infected in human O+erythrocytes after 72 hrs by lactate dehydrogenase assay. Type of assay: functional, cell-based. To be noted: K1, 72 h.
The subject of the next assay is MRC5. The assay is described as follows: Cytotoxicity against human MRC5 cells assessed as decrease in cell proliferation/viability after 7 days by MTT assay. Type of assay: cell-based. To be noted: MRC5, 168 h. Put shortly: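 Human fetal lung fibroblast MRC-5 cells; tested up to a highest concentration of 64.0 μM. Result is the mean and standard deviation of three experiments.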
In general terms: Tetrazolium dyes change colour on reduction, which living cells bring about.

`CCC(C)[C@@H]1NC(=O)[C@@H]2[C@H](CCN2C(=O)[C@H](Cc2c[nH]c3ccccc23)N(C)C)Oc2ccc(cc2)/C=C\NC1=O` (stereo partly specified): the IC50 with Plasmodium falciparum [1] is 7.3 µM; in the assay with Plasmodium falciparum [2], 13.6 µM; with MRC5, > 64 µM.

Regarding `CCC(C)[C@@H]1NC(=O)[C@@H]2[C@H](CCN2C(=O)[C@H](Cc2c[nH]c3ccccc23)N(C)C)Oc2ccc(OC)c(c2)/C=C\NC1=O` (stereo partly specified), the 50% inhibitory concentration (IC50) was found to be 3.2 µM in the assay on Plasmodium falciparum [2] and 30.6 µM with MRC5.

On to `CCC(C)[C@@H]1NC(=O)[C@@H]2[C@H](CCN2C(=O)[C@H](C(C)CC)N(C)C)Oc2ccc(cc2)/C=C\NC1=O` (stereo partly specified), for which the IC50 in the assay with Plasmodium falciparum [2] is > 32 µM; in the assay on MRC5 it was > 64 µM.

In the case of `CCC(C)[C@@H]1NC(=O)[C@@H]2[C@H](CCN2C(=O)[C@H](Cc2c[nH]c3ccccc23)N(C)C)Oc2ccc(O)c(c2)/C=C\NC1=O` (stereo partly specified), the IC50 is 7.1 µM in the assay on Plasmodium falciparum [2] and > 64 µM in the assay with MRC5.

As to `O=C1N/C=C\c2ccc(cc2)O[C@@H](c2ccccc2)[C@H](NC(=O)[C@@H]2CCCN2C(=O)/C=C/c2ccccc2)C(=O)N[C@H]1C(O)c1ccccc1` (stereo partly specified), the IC50 stood at 7.4 µM with Plasmodium falciparum [2] and 31.2 µM in the assay on MRC5.

What is called IC50 is the concentration that inhibits the measured activity by half.
